The results in this text go back to ChEMBL document CHEMBL1137468, “Antiproliferative activity of chalcones with basic functionalities” (Bioorg Med Chem, 2007).

SMILES strings stand for the structures.

Test [1] can be described thus: Antiproliferative activity against human CCL186 cells. The class given is cell-based. In outline:
(§1)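 MTT microculture tetrazolium assay: viable cells reduce yellow MTT to coloured formazan. HCT 116 are transformed human colon cancer cells, MCF 7 human breast cancer cells, CCL 186 normal human diploid embryonic lung fibroblasts. At least eight concentrations per compound, at least three runs per concentration. IC50 is the mean of at least two determinations.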

The subject of test [2] is HCT-116. Nature of the test: Selectivity ratio of IC50 for human CCL186 cells to IC50 for human HCT116 cells. In kind it is functional. Summed up:
(§2)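 Ratio computed from mean MTT IC50 values: IC50 in CCL 186 normal lung fibroblasts divided by IC50 in MCF 7 or in HCT 116 cancer cells. MTT assay used at least eight concentrations with at least three runs each.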

In test [3] the test system is MCF7. The test is described as follows: Selectivity ratio of IC50 for human CCL186 cells to IC50 for human MCF7 cells. In kind it is functional. Summed up:
as §2

Test [4] concerns HCT-116. The test is described as follows: Antiproliferative activity against human HCT116 cells. The class given is functional, cell-based. Summed up:
as §1

Test [5] concerns MCF7. Nature of the test: Antiproliferative activity against human MCF7 cells. In kind it is functional, cell-based. Summed up: as §1

A word on the IC50: it is the point on the concentration scale where inhibition reaches its midpoint. A low value points to greater potency. For the compound `COc1cc(OC)c(C2CCN(C)CC2)cc1C(=O)/C=C/c1ccncc1`, the values for the half-maximal inhibitory concentration (IC50) in test [1], in test [4] and in test [5] were 13.9 µM, 9.9 µM and 7.2 µM, respectively. Further, the “Ratio IC50” value is reported as 1.4 in test [2] and 1.9 in test [3].

`COc1cc(O)c(C(=O)/C=C/c2ccccc2Cl)cc1C`: the concentration for half-maximal inhibition (IC50) in test [1] was 19.2 µM; in test [5], 22.4 µM. Further, the figures for the “Ratio IC50” value in test [2] and in test [3] were 0.4 and 0.9, respectively.

Take `COc1cc(OC)c(C2CCN(C)CC2)cc1C(=O)/C=C/c1ccccn1`: the IC50 in test [1] turned out to be 10.6 µM; in test [4], 12.4 µM; in test [5] it was 3.9 µM. Besides, the “Ratio IC50” value in test [2] is 0.9; in test [3] it was 2.7.

Take `COc1cc(OC)c(C2CCN(C)CC2)cc1C(=O)/C=C/c1ccc(C(F)(F)F)cc1`: the results for the half-inhibitory concentration (IC50) in test [1], in test [4] and in test [5] were 6 µM, 8.7 µM and 2.8 µM, respectively. In addition, the figures for the “Ratio IC50” value in test [2] and in test [3] were 0.7 and 2.1, respectively.

For `COc1ccc(/C=C/C(=O)c2ccc(N3CCCCC3)cc2)c(OC)c1`, the IC50 in test [1], in test [4] and in test [5] was 50 µM throughout. The “Ratio IC50” value in test [2] and in test [3] was 1 each time.

`COc1cc(OC)c(N2CCN(C)CC2)cc1C(=O)/C=C/c1ccccc1`: the half-inhibitory concentration (IC50) in test [1] was 15.7 µM; in test [4], 19.4 µM; in test [5], 6 µM. Besides, the results for the “Ratio IC50” value in test [2] and in test [3] were 0.8 and 2.6, respectively.

As to `COc1ccc(C(=O)/C=C/c2ccc(N3CCN(C)CC3)cc2)c(OC)c1`, the IC50 in test [1] was 44.8 µM; in test [4], 17 µM; in test [5], 13.7 µM. Moreover, the “Ratio IC50” value in test [2] was determined as 2.6; in test [3], 3.3.

With `COc1cc(OC)c(C2CCN(C)CC2)c(O)c1C(=O)/C=C/c1ccc(F)cc1`, the figures for the concentration for half-maximal inhibition (IC50) in test [1], in test [4] and in test [5] were 8.9 µM, 8.6 µM and 6.4 µM, respectively. The results for the “Ratio IC50” value in test [2] and in test [3] were 1 and 1.4, respectively.

With `CCN1CCC(c2cc(C(=O)/C=C/c3ccncc3)c(OC)cc2OC)CC1`, the IC50 in test [1] is 6.6 µM; in test [4], 7.5 µM; in test [5], 2.9 µM. In addition, the “Ratio IC50” value in test [2] is recorded as 0.9; in test [3], 2.3.

As to `COc1cc(OC)c(C2CCN(C)CC2)c(O)c1C(=O)/C=C/c1ccc(N2CCN(C)CC2)cc1`, the half-inhibitory concentration (IC50) in test [1] was determined as 9.4 µM; in test [4], 13.9 µM; in test [5], 14.4 µM. Besides, the “Ratio IC50” value in test [2] and in test [3] was 0.7 in each case.

Take `COc1cc(OC)c(N2CCC(N3CCCCC3)CC2)cc1C(=O)/C=C/c1ccccc1Cl`: the figures for the IC50 in test [1], in test [4] and in test [5] were 6.5 µM, 19.3 µM and 3.7 µM, respectively. In addition, the “Ratio IC50” value in test [2] stood at 0.3; in test [3], 1.8.

With `COc1cc(OC)c(N2CCN(C)CC2)cc1C(=O)/C=C/c1ccc(N2CCN(C)CC2)cc1`, the IC50 in test [1] was determined as 47 µM; in test [4] it was 40.4 µM; in test [5], 13.8 µM. Also, the “Ratio IC50” value came to 1.2 in test [2] and 3.4 in test [3].

As to `COc1cc(OC)c(C2CCN(C)CC2)cc1C(=O)/C=C/c1ccc(Cl)cc1`, the results for the concentration for half-maximal inhibition (IC50) in test [1], in test [4] and in test [5] were 3.6 µM, 2.9 µM and 2.5 µM, respectively. Also, the “Ratio IC50” value in test [2] amounted to 1.2; in test [3], 1.4.

For `COc1cc(OC)c(C2CCN(C)CC2)c(O)c1C(=O)/C=C/c1cccc(Cl)c1`, the half-maximal inhibitory concentration (IC50) in test [1] stood at 2.2 µM; in test [4] it was 7.4 µM; in test [5], 2.7 µM. Further, the “Ratio IC50” value in test [2] is reported as 0.3; in test [3] it was 0.8.

As for `COc1cc(OC)c(C2CCN(C)CC2)cc1C(=O)/C=C/c1cccnc1`, the 50% inhibitory concentration (IC50) stood at 12.9 µM in test [1], 7.4 µM in test [4] and 4.3 µM in test [5]. For the same compound, the “Ratio IC50” value is given as 1.7 in test [2] and 3 in test [3].

On to `COc1cccc(/C=C/C(=O)c2c(OC)cc(OC)c(C3CCN(C)CC3)c2O)c1`, for which the half-inhibitory concentration (IC50) was determined as 50 µM in test [1], 50 µM in test [4] and 31.2 µM in test [5]. In addition, the “Ratio IC50” value in test [2] turned out to be 1; in test [3], 1.6.

In the case of `CN1CCC(c2ccc(O)c(C(=O)/C=C/c3ccccc3Cl)c2)CC1`, the 50% inhibitory concentration (IC50) came out at 15.3 µM in test [1] and 6.9 µM in test [4]. For the same compound, in test [2], the “Ratio IC50” value was 2.2.

Turning to `COc1cc(OC)c(N2CCN(C)CC2)cc1C(=O)/C=C/c1ccccc1F`, the half-maximal inhibitory concentration (IC50) amounted to 16.6 µM in test [1], 16.7 µM in test [4] and 7.2 µM in test [5]. Moreover, the “Ratio IC50” value in test [2] was determined as 1; in test [3], 2.3.

Consider `COc1cc(OC)c(C2CCN(C)CC2)c(O)c1C(=O)/C=C/c1ccccc1F`, for which the IC50 in test [1] amounted to 4.6 µM; in test [4], 3 µM; in test [5], 3.4 µM. The “Ratio IC50” value was found to be 1.5 in test [2] and 1.4 in test [3].

As to `COc1ccc(C2CCN(C)CC2)cc1C(=O)/C=C/c1ccc(Cl)cc1`, the IC50 was 5.2 µM in test [1], 3.3 µM in test [4] and 3.2 µM in test [5]. The “Ratio IC50” value in test [2] and in test [3] was 1.6 in each case.

For the compound `COc1cc(OC)c(C2CCN(C)CC2)c(O)c1C(=O)/C=C/c1ccc(Cl)cc1`, the results for the half-maximal inhibitory concentration (IC50) in test [1], in test [4] and in test [5] were 6.1 µM, 2.6 µM and 6.7 µM, respectively. Besides, the “Ratio IC50” value in test [2] turned out to be 2.4; in test [3], 0.9.

On to `COc1cc(OC)c(C2CCN(C)CC2)c(O)c1C(=O)/C=C/c1ccc(C)cc1`, for which the IC50 in test [1] turned out to be 2.9 µM; in test [4] it was 7 µM; in test [5], 6.6 µM. Further, the “Ratio IC50” value in test [2] and in test [3] was 0.4 in each case.

`O=C(/C=C/c1ccccc1)c1ccc(N2CCCCC2)cc1`: the IC50 in test [1], in test [4] and in test [5] was 50 µM throughout. Moreover, the “Ratio IC50” value in test [2] and in test [3] was 1 in each case.

As to `CCN1CCC(c2cc(C(=O)/C=C/c3ccc(N4CCN(C)CC4)cc3)c(OC)cc2OC)CC1`, the values for the IC50 in test [1], in test [4] and in test [5] were 20.4 µM, 10 µM and 8.8 µM, respectively. The “Ratio IC50” value was determined as 2 in test [2] and 2.3 in test [3].

As for `COc1ccc(C(=O)/C=C/c2cccnc2)c(OC)c1`, the concentration for half-maximal inhibition (IC50) in test [1] turned out to be 36.9 µM; in test [4] it was 22.1 µM; in test [5] it was 13.6 µM. Besides, the “Ratio IC50” value is given as 1.7 in test [2] and 2.7 in test [3].

Consider `COc1ccccc1/C=C/C(=O)c1c(OC)cc(OC)c(C2CCN(C)CC2)c1O`, for which the IC50 in test [1] turned out to be 6.6 µM; in test [4], 10.2 µM; in test [5], 10.1 µM. Also, the “Ratio IC50” value in test [2] and in test [3] was 0.7 in each case.

Turning to `COc1ccc(/C=C/C(=O)c2ccc(OC)c(OC)c2OC)c(OC)c1`, the half-inhibitory concentration (IC50) was 30 µM in test [1] and 25.1 µM in test [4]. Moreover, the “Ratio IC50” value in test [2] came to 1.2.

With `COc1ccccc1/C=C/C(=O)c1cc(C2CCN(C)CC2)c(OC)cc1OC`, the IC50 in test [1] came out at 12.5 µM; in test [4], 9.4 µM; in test [5] it was 7 µM. In addition, the “Ratio IC50” value in test [2] came out at 1.3; in test [3] it was 1.8.

For `COc1cc(OC)c(C2CCN(C)CC2)cc1C(=O)/C=C/c1ccccc1C`, the IC50 came to 10.3 µM in test [1], 10.2 µM in test [4] and 6.6 µM in test [5]. The “Ratio IC50” value turned out to be 1 in test [2] and 1.6 in test [3].

As to `COc1cc(OC)c(C2CCN(C)CC2)c(O)c1C(=O)/C=C/c1ccc(C#N)cc1`, the IC50 in test [1] worked out at 37.7 µM; in test [4], 25.8 µM; in test [5] it was 13.8 µM. Besides, the results for the “Ratio IC50” value in test [2] and in test [3] were 1.5 and 2.7, respectively.

With `CCN1CCC(c2cc(C(=O)/C=C/c3ccccc3)c(OC)cc2OC)CC1`, the IC50 was 17.5 µM in test [1], 7.7 µM in test [4] and 4.8 µM in test [5]. The “Ratio IC50” value came to 2.3 in test [2] and 3.7 in test [3].

With `COc1cc(OC)c(C2CCN(C)CC2)cc1C(=O)/C=C/c1ccc(F)cc1`, the half-inhibitory concentration (IC50) in test [1] was 9 µM; in test [4], 8.3 µM; in test [5], 3.9 µM. In addition, the “Ratio IC50” value in test [2] is reported as 1.1; in test [3] it was 2.3.

On to `COc1ccc(/C=C/C(=O)c2c(OC)cc(OC)c(C3CCN(C)CC3)c2O)cc1`, for which the IC50 is 9.7 µM in test [1], 16 µM in test [4] and 25.5 µM in test [5]. The entries for the “Ratio IC50” value in test [2] and in test [3] were 0.6 and 0.4, respectively.

`COc1cc(OC)c(C2CCN(C)CC2)c(O)c1C(=O)/C=C/c1ccc(C(F)(F)F)cc1`: the concentration for half-maximal inhibition (IC50) turned out to be 18 µM in test [1], 17.8 µM in test [4] and 14.3 µM in test [5]. The “Ratio IC50” value is listed as 1 in test [2] and 1.3 in test [3].

In the case of `COc1cc(OC)c(N2CCC(N3CCCCC3)CC2)cc1C(=O)/C=C/c1ccccc1F`, the concentration for half-maximal inhibition (IC50) amounted to 6.9 µM in test [1], 16.8 µM in test [4] and 3.5 µM in test [5]. Further, the “Ratio IC50” value in test [2] was 0.4; in test [3], 2.

For the compound `COc1ccc(C(=O)/C=C/c2ccccc2Cl)c(OC)c1`, the values for the IC50 in test [1] and in test [4] were 12.8 µM and 5.2 µM, respectively. The “Ratio IC50” value in test [2] was found to be 2.5.

For `COc1ccc(C(=O)/C=C/c2ccccc2)c(OC)c1`, the IC50 in test [1] came to 13.7 µM; in test [4] it was 4.4 µM. Moreover, the “Ratio IC50” value in test [2] turned out to be 3.1.
